Results taken from ChEMBL document CHEMBL5038619, “Interfering with the Tumor-Immune Interface: Making Way for Triazine-Based Small Molecules as Novel PD-L1 Inhibitors” (J Med Chem, 2021).
Activity calls are given as the source filed them. The rule behind the calls is not given here.

Tests used:
[1] = target: T1, Programmed cell death protein 1/Programmed cell death 1 ligand 1 (Homo sapiens, UniProt Q9NZQ7); experiment: Inhibition of human recombinant PD-1/PDL-1 interaction measured by HTRF assay; format: protein-complex assay
[2] = target: T1, Programmed cell death protein 1/Programmed cell death 1 ligand 1; experiment: Inhibition of PD-1/PDL-1 (unknown origin) binding; format: protein-complex assay
[3] = Cytotoxicity against human PBMC cells assessed as reduction in cell viability at 100 uM for 48 hrs by CCK-8 assay; format: toxicity, cell-based
Outline: (§1)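 Cells were seeded at 1×10^4/well in triplicate and exposed to 0.1–100 μM compound with DMSO held at 0.02% in all wells. Untreated wells served as reference. After 24 or 48 h at 37 °C, 5% CO2, viability was read by CCK-8 at 450 nm (reference 600 nm). Results are percent survival versus untreated, mean ± SD of three independent experiments in triplicate.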

PC-9 [4] = experiment: Cytotoxicity against human PC-9 cells assessed as reduction in cell viability at 10 uM for 48 hrs by CCK-8 assay; format: toxicity, cell-based; settings: pc-9, 48 h; outline: as §1
PC-9 [5] = experiment: Immunomodulatory activity in human PC9 cells expressing PD-L1 assessed as morphological changes at 1 uM measured after 48 hrs by phase-contrast microscopy; format: functional, cell-based
[6] = Cytotoxicity against human PBMC cells assessed as reduction in cell viability at 10 uM for 24 hrs by CCK-8 assay; format: toxicity, cell-based; outline: as §1
PC-9 [7] = experiment: Cytotoxicity against human PC-9 cells assessed as reduction in cell viability at 100 uM for 48 hrs by CCK-8 assay; format: toxicity, cell-based; settings: pc-9, 48 h; outline: as §1
PC-9 [8] = experiment: Cytotoxicity against human PC-9 cells assessed as reduction in cell viability at 10 uM for 24 hrs by CCK-8 assay; format: toxicity, cell-based; settings: pc-9, 24 h; outline: as §1
[9] = Cytotoxicity against human PBMC cells assessed as reduction in cell viability at 10 uM for 48 hrs by CCK-8 assay; format: toxicity, cell-based; outline: as §1
HCC827 [10] = experiment: Immunomodulatory activity in human HCC827 cells expressing PD-L1 co-cultured stimulated PMBC cells assessed as reduction in cell viability at 1 uM for 48 hr by CCK8 assay; format: functional, cell-based
Outline: (§2)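 PC9 or HCC827 cells were co-cultured 48 h with PBMCs, treated with 1 μM compound and stimulated 1 h later with anti-CD3/anti-CD28 (1 μg/mL each). PBMCs were then removed by PBS washes and viability of the remaining cancer cells was read by CCK-8. Results are percent survival versus untreated, mean ± SD of three independent experiments in triplicate.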

PC-9 [11] = experiment: Immunomodulatory activity in human PC9 cells expressing PD-L1 co-cultured stimulated PMBC cells assessed as IFN-gamma release level at 1 uM measured after 48 hr by ELISA; format: functional, cell-based
Outline: (§3)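 Co-culture: PC9 or HCC827 cells (2×10^5/well) plus 2×10^6 PBMCs, 1 μM compound, then anti-CD3/anti-CD28 TransAct (1 μg/mL each) 1 h later. After 48 h, IFN-γ in the medium was measured by sandwich ELISA (450 nm). Values are mean ± SD of three independent experiments in triplicate; two-sided t-test.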

HaCaT [12] = experiment: Cytotoxicity against human HaCaT cells assessed as reduction in cell viability at 10 uM for 24 hrs by CCK-8 assay; format: toxicity, cell-based; outline: as §1
PC-9 [13] = experiment: Immunomodulatory activity in human PC9 cells expressing PD-L1 co-cultured stimulated PMBC cells assessed as reduction in cell viability at 1 uM for 48 hr by CCK8 assay; format: functional, cell-based; outline: as §2
[14] = target: Programmed cell death 1 ligand 1 (Homo sapiens) (UniProt Q9NZQ7); settings: dose 32.0 µM
HaCaT [15] = experiment: Cytotoxicity against human HaCaT cells assessed as reduction in cell viability at 100 uM for 48 hrs by CCK-8 assay; format: toxicity, cell-based; outline: as §1
PC-9 [16] = experiment: Cytotoxicity against human PC-9 cells assessed as reduction in cell viability at 100 uM for 24 hrs by CCK-8 assay; format: toxicity, cell-based; settings: pc-9, 24 h; outline: as §1
HCC827 [17] = experiment: Immunomodulatory activity in human HCC827 cells expressing PD-L1 co-cultured stimulated PMBC cells assessed as induction of apoptosis at 1 uM for 48 hr by Annexin V-FITC and propidium iodide based flow cytometry; format: functional, cell-based
Outline: (§4)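 In the same PBMC/cancer-cell co-culture (1 μM compound for 1 h before TransAct anti-CD3/CD28 stimulation, 1 μg/mL each), cells were harvested after 48 h. They were stained with annexin V-FITC/PI and analysed by flow cytometry. Results are mean fraction of annexin V+ cells ± SD, three independent experiments.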

HaCaT [18] = experiment: Cytotoxicity against human HaCaT cells assessed as reduction in cell viability at 10 uM for 48 hrs by CCK-8 assay; format: toxicity, cell-based; outline: as §1
HCC827 [19] = experiment: Cytotoxicity against human HCC827 cells assessed as reduction in cell viability at 10 uM for 48 hrs by CCK-8 assay; format: toxicity, cell-based; settings: hcc827, 48 h; outline: as §1
HCC827 [20] = experiment: Cytotoxicity against human HCC827 cells assessed as reduction in cell viability at 100 uM for 48 hrs by CCK-8 assay; format: functional, cell-based; outline: as §1
HCC827 [21] = experiment: Cytotoxicity against human HCC827 cells assessed as reduction in cell viability at 100 uM for 24 hrs by CCK-8 assay; format: toxicity, cell-based; settings: hcc827, 24 h; outline: as §1
PC-9 [22] = experiment: Immunomodulatory activity in human PC9 cells expressing PD-L1 co-cultured stimulated PMBC cells assessed as morphological changes at 1 uM measured after 48 hrs by phase-contrast microscopy; format: functional, cell-based
Outline: (§5)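 PC9 or HCC827 cells (2×10^5/well, 24 h) were co-cultured with 2×10^6 PBMCs. Compound was added at 1 μM, and 1 h later PBMCs were stimulated with anti-CD3/anti-CD28 TransAct (1 μg/mL each). Controls were unstimulated PBMCs and untreated cancer cells. After 48 h, phase-contrast microscopy was used to look for junction disruption, nuclear swelling, vacuolization, cytosol shrinkage and membrane rupture.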

HCC827 [23] = experiment: Immunomodulatory activity in human HCC827 cells expressing PD-L1 co-cultured stimulated PMBC cells assessed as IFN-gamma release level at 1 uM measured after 48 hr by ELISA; format: functional, cell-based; outline: as §3
HCC827 [24] = experiment: Cytotoxicity against human HCC827 cells assessed as reduction in cell viability at 10 uM for 24 hrs by CCK-8 assay; format: toxicity, cell-based; settings: hcc827, 24 h; outline: as §1
HCC827 [25] = experiment: Immunomodulatory activity in human HCC827 cells expressing PD-L1 assessed as morphological changes at 1 uM measured after 48 hrs by phase-contrast microscopy; format: functional, cell-based
PC-9 [26] = experiment: Immunomodulatory activity in human PC9 cells expressing PD-L1 co-cultured stimulated PMBC cells assessed as induction of apoptosis at 1 uM for 48 hr by Annexin V-FITC and propidium iodide based flow cytometry; format: functional, cell-based; outline: as §4
HaCaT [27] = experiment: Cytotoxicity against human HaCaT cells assessed as reduction in cell viability at 100 uM for 24 hrs by CCK-8 assay; format: toxicity, cell-based; outline: as §1
HCC827 [28] = experiment: Immunomodulatory activity in human HCC827 cells expressing PD-L1 co-cultured stimulated PMBC cells assessed as morphological changes at 1 uM measured after 48 hrs by phase-contrast microscopy; format: functional, cell-based; outline: as §5
[29] = target: Programmed cell death 1 ligand 1 (Homo sapiens) (UniProt Q9NZQ7); experiment: Binding affinity to human PD-L1 expressing on exosomes assessed as decrease in […] intensity at 0.5 mM by WL-NMR spectroscopy
[30] = target: Programmed cell death 1 ligand 1 (Homo sapiens) (UniProt Q9NZQ7); experiment: Binding affinity to human PD-L1 expressing on exosomes assessed as decrease in […] intensity at 0.5 mM by STD-NMR spectroscopy
[31] = Cytotoxicity against human PBMC cells assessed as reduction in cell viability at 100 uM for 24 hrs by CCK-8 assay; format: toxicity, cell-based; outline: as §1

T1 sequence (Q15116 whole entry): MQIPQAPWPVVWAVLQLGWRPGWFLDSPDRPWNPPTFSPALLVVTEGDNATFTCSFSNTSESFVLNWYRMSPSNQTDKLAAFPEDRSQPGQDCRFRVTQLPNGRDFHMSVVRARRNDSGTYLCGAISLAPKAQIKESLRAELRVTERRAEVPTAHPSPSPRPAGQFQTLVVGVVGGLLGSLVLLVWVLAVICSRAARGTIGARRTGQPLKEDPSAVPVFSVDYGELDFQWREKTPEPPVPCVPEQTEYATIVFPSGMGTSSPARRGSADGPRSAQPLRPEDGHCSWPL
T1 sequence (Q9NZQ7 whole entry): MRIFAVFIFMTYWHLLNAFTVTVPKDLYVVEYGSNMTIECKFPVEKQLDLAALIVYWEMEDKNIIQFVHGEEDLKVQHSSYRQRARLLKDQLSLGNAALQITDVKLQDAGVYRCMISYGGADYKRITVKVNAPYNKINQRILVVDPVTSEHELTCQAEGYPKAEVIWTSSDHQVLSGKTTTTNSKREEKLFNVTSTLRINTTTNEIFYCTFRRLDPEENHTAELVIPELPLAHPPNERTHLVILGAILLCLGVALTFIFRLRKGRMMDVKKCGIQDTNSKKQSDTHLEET
Programmed cell death 1 ligand 1 (Homo sapiens), sequence (Q9NZQ7 whole entry): as above

CC(=O)NCCCNc1ncnc(OCc2cccc(-c3ccccc3)c2C)n1
IC50 [1]: 2150 nM

O=C(O)[C@@H]1CCCCN1Cc1ccc(OCc2cccc(-c3ccccc3)c2Br)c(Br)c1
IC50 [2]: 15 nM

Cc1c(COc2ncnc(N[C@@H](Cc3c[nH]cn3)C(=O)O)n2)cccc1-c1ccccc1
IC50 [1]: > 5000 nM

CC(=O)NCCNc1ncnc(OCc2cccc(-c3ccccc3)c2C)n1
Activity [3]: Toxic | Activity (PC-9 [4]): Non-Toxic | Activity (PC-9 [5]): inactive | Activity [6]: Non-Toxic | Activity (PC-9 [7]): Toxic | Activity (PC-9 [8]): Non-Toxic | Activity [9]: Non-Toxic | Activity (HCC827 [10]): Active | Activity (PC-9 [11]): Active | Activity (HaCaT [12]): Non-Toxic | Activity (PC-9 [13]): Active | Tm [14]: 49 °C | Activity (HaCaT [15]): Toxic | Activity (PC-9 [16]): Toxic | Activity (HCC827 [17]): Active | Activity (HaCaT [18]): Non-Toxic | Activity (HCC827 [19]): Non-Toxic | Activity (HCC827 [20]): Toxic | Activity (HCC827 [21]): Toxic | Activity (PC-9 [22]): Active | IC50 [1]: 115 nM | Activity (HCC827 [23]): Active | Activity (HCC827 [24]): Non-Toxic | Activity (HCC827 [25]): inactive | Activity (PC-9 [26]): Active | Activity (HaCaT [27]): Toxic | Activity (HCC827 [28]): Active

Cc1c(COc2ccc(CNCCO)n3cnnc23)cccc1-c1ccc2c(c1)OCCO2
IC50 [2]: 92.3 nM

COc1cc(C(=O)N2CCC3C(c4ccccc4)=CC=CC32)ccc1CNCCO (configuration not stated)
IC50 [2]: 132 nM

Cc1c(COc2nc(N[C@@H](Cc3c[nH]cn3)C(=O)O)nc(OCc3cccc(C#N)c3)n2)cccc1-c1ccccc1
IC50 [1]: > 5000 nM

CC(=O)NCCNc1nc(OCc2cccc(C#N)c2)nc(OCc2cccc(-c3ccccc3)c2C)n1
IC50 [1]: > 5000 nM

COC(=O)[C@H](Cc1c[nH]cn1)Nc1ncnc(OCc2cccc(-c3ccccc3)c2C)n1
Activity [29]: Active | Activity [30]: Active

Cc1c(COc2ccc(CN[C@H](CO)C(=O)O)c(OCc3cncc(C#N)c3)n2)cccc1-c1ccccc1
IC50 [2]: 12 nM

Cc1c(COc2ncnc(NCCS(N)(=O)=O)n2)cccc1-c1ccccc1
IC50 [1]: 551 nM

CC(=O)NCCNc1nc(C)nc(OCc2cccc(-c3ccccc3)c2C)n1
IC50 [1]: > 5000 nM

COc1nc(NCCNC(C)=O)nc(OCc2cccc(-c3ccccc3)c2C)n1
IC50 [1]: 1530 nM

COC(=O)[C@H](Cc1c[nH]cn1)Nc1nc(OCc2cccc(C#N)c2)nc(OCc2cccc(-c3ccccc3)c2C)n1
IC50 [1]: > 5000 nM

COc1nc(OCc2cccc(-c3ccccc3)c2C)ccc1CNCCNC(C)=O
Activity [3]: Toxic | Activity (PC-9 [4]): Non-Toxic | Activity (PC-9 [5]): inactive | Activity [6]: Non-Toxic | Activity (PC-9 [7]): Toxic | Activity (PC-9 [8]): Non-Toxic | Activity [9]: Non-Toxic | Activity (HCC827 [10]): Active | Activity (PC-9 [11]): Active | Activity (HaCaT [12]): Non-Toxic | Activity (PC-9 [13]): Active | Tm [14]: 53 °C | Activity (HaCaT [15]): Toxic | Activity (PC-9 [16]): Toxic | Activity (HCC827 [17]): Active | Activity (HaCaT [18]): Non-Toxic | Activity (HCC827 [19]): Non-Toxic | Activity (HCC827 [20]): Toxic | Activity (HCC827 [21]): Toxic | Activity (PC-9 [22]): Active | Activity (HCC827 [23]): Active | Activity [31]: Toxic | Activity (HCC827 [24]): Non-Toxic | Activity (HCC827 [25]): inactive | Activity (PC-9 [26]): Active | Activity (HaCaT [27]): Toxic | Activity (HCC827 [28]): Active

CC(=O)NCCNc1nc(O)nc(OCc2cccc(-c3ccccc3)c2C)n1
IC50 [1]: > 5000 nM

Cc1c(COc2ncnc(NCCNS(C)(=O)=O)n2)cccc1-c1ccccc1
IC50 [1]: 241 nM

CC(C)(C)OC(=O)NCCNc1nc(OCc2ccccc2)nc(N2CCC[C@H]2C(=O)NCc2ccccc2)n1
IC50 [1]: > 5000 nM

Cc1c(COc2ccc(CN3CCCC[C@H]3C(=O)NCCN)c(OCc3cccc(C#N)c3)c2)cccc1-c1ccccc1
IC50 [2]: 9.1 nM
